Assay outcomes as filed in PubChem BioAssay.
RanGTP-Imp inh – disruptors of Ran-importin-beta complex formation – biochemical, FRET, CFP-Ran, YFP-importin-beta, homogeneous, primary screen; cell-free CFP-Ran/YFP-importin-beta FRET ratio; inhibition, % (no concentration beside the values); 1.1% of 300,000 active; AID 2216;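 active means more than half of the replicate wells show a fall in the fluorescence ratio signal beyond about 16%, limit read from the data, passing the limit was not always enough; inconclusive means exactly half of the replicate wells pass the set limit; inactive means fewer than half of replicates pass the limit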
Platelet DG rel – modulates dense granule release in human platelets; human platelet-rich plasma, SFLLRN dense granule ATP release, luminescence; inhibition, %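 (compounds screened at 7.5 µM in platelet-rich plasma)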; 0.22% of 300,000 active;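 active means mean replicate score, as percent of positive control, at or above 50; inconclusive means mean below 50 but at least one replicate at or above 50; inactive means mean and every replicate below 50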
Rce1 inh – inhibitors of yeast Ras-converting enzyme; calls only; 0.27% of 290,000 active; yeast membranes, quenched prenylated peptide cleavage fluorescence; Q03530;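 active means fall in fluorescence gain of 50% or more versus controls, with final raw signal at or below 3038400; inconclusive means same 50% fall but final raw signal above 3038400; inactive means fall in fluorescence gain under 50%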
Target sequence (Q03530 whole entry, looked up): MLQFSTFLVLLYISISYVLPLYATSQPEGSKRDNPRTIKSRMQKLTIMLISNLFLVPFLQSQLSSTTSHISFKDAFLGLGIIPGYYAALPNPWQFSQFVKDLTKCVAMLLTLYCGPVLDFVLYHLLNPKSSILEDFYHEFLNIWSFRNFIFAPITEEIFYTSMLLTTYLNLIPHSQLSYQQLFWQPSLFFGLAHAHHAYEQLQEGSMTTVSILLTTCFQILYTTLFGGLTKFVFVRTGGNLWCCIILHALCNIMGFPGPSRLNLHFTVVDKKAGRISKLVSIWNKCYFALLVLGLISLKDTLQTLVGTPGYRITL
Runt-SMMHC FRET – blocks binding of human RUNX1 Runt domain to CBFb-SMMHC | Cerulean-Runt/Venus-CBFb-SMMHC FRET ratio 530/480, 1 h | inhibition, % at 20 µM | 0.74% of 220,000 active | AID 1434;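 active means mean inhibition across duplicate retests at 20 µM reaching about 50%, limit read from the data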;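 further: inhibitors lower the FRET ratio by blocking Runt binding to CBFb-SMMHC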
Runt-CBFb FRET – Runt domain-CBFb interaction inhibition | inhibition, % at 20 µM | Cerulean-Runt/Venus-CBFb FRET ratio 530/480, 1 h | AID 1496 | 0.46% of 220,000 active;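 active means inhibition over about 50% at 20 µM in the single-dose screen, limit read from the data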
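Measured by: fluorescence energy transfer, 422 nm excitation, 530/480 nm emission; test system: Cerulean-tagged RUNX1 Runt domain (FRET donor) fusion protein; buffer or medium: Tris pH 7.5 buffer with BSA; compound: one dose, 20 µM compound, 1% DMSO; times: two 1 h room-temperature incubations shielded from light; benchmarks: unlabeled CBFb 5 µM, positive control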
Large screens that a line does not name were inactive. Shown are actives, neighbours in structure and some others; about 1.8% of the full set was active somewhere.

CCOC(=O)c1ccc(C(=O)OCC)c(NC(=S)Nc2ccc([N+](=O)[O-])cc2OC)c1	none
CN(Cc1ccccc1)c1nc(N)c([N+](=O)[O-])c(Nc2cccc(F)c2)n1	none
CCOC(=O)c1c(NC(=S)NC(=O)c2cnn(CC)c2)sc2c1CCC(C)C2 (stereo not given)	none
COc1ccc(C(=O)/C=C/Nc2cccc(O)c2)cc1	Platelet DG rel 55
COc1cnc(-c2cccc(C(F)(F)F)c2)[nH]c1=O	none
O=C(CNC(=O)c1ccccc1)NCCc1ccc(O)c(O)c1	none (no result: Runt-SMMHC FRET, Runt-CBFb FRET)
O=C(O)c1ccc(N/N=C/c2cn(Cc3ccccc3F)c3ccccc23)cc1	Rce1 inh active
O=C(CSc1nc(-c2ccc(F)cc2)cs1)N1CCN(C(=O)c2ccco2)CC1	none
Cc1ccc(Oc2nc3ccccn3c(=O)c2/C=C(\C#N)C(=O)NC2CCS(=O)(=O)C2)cc1 (stereo not given)	RanGTP-Imp inh 29.4, Runt-SMMHC FRET 81.5, Runt-CBFb FRET 72.8
CCn1c(=O)cc(SCC(=O)Nc2ccc(Cl)cc2)c2ccccc21	RanGTP-Imp inh 64
COc1ccc(CCn2c(=N)c(C(=O)NC3CCCC3)cc3c(=O)n4ccccc4nc32)cc1	none (no result: Runt-SMMHC FRET, Runt-CBFb FRET)
CCCCn1c(=O)c2ccccc2c2ccccc2c1=O	none (no result: RanGTP-Imp inh, Platelet DG rel, Rce1 inh)
CCc1nc(SCC(=O)O)c(C#N)cc1C	none
C/C=C(\C)C(=O)Nc1cccc(C2=NOC3(C2)C[C@H](C(N)=O)N(C(=O)C(c2ccccc2)c2ccccc2)C3)c1 (stereo not given in full)	none
Cc1onc(C(=O)NC2CCCCC2)c1[N+](=O)[O-]	none (no result: Runt-SMMHC FRET, Runt-CBFb FRET)
COc1ccc(/C=C2\CCCc3c2nc2ccccc2c3C(=O)O)cc1OC	RanGTP-Imp inh 37, Runt-SMMHC FRET 81
CCN(C(=O)COC(=O)c1cc(-c2ccc(C)o2)nc2ccccc12)C1CCS(=O)(=O)C1 (stereo not given)	none
O=C(COC(=O)c1ccccc1NC(=O)C1CC1)c1ccc2c(c1)OCCO2	none
CC(C)(C)c1ccc(C2=CC(c3ccccc3F)n3ncnc3N2)cc1 (stereo not given)	RanGTP-Imp inh 25.1 (no result: Runt-SMMHC FRET, Runt-CBFb FRET)
COc1ccc(CCn2c(=N)c(C(=O)NC3CCCC3)cc3c(=O)n4ccccc4nc32)cc1OC	none (no result: Runt-SMMHC FRET, Runt-CBFb FRET)
O=c1[nH]c2ccccc2nc1/C=C/c1ccccc1	RanGTP-Imp inh 61.2, Runt-SMMHC FRET 87.5
O=c1[nH]c(Nc2ccccc2)cc2ccccc12	RanGTP-Imp inh 43
N#Cc1c(N)n(CCCN2CCOCC2)c2nc3ccccc3nc12	Runt-SMMHC FRET 62.5, Runt-CBFb FRET 84.5 (no result: RanGTP-Imp inh, Platelet DG rel, Rce1 inh)
Cc1ccc(-c2cn3nc(-c4ccccc4)c(-c4ccccc4)nc3n2)cc1	RanGTP-Imp inh 90.0
CCCCn1c(=NC(=O)c2ccco2)c(C(=O)OCC)cc2c(=O)n3ccccc3nc21	none
CCCC12CN3CC(CCC)(CN(C1)C3c1ccco1)C2=O (stereo not given)	none
N=c1c(C(=O)NCc2ccccc2)cc2c(=O)n3ccccc3nc2n1Cc1ccco1	RanGTP-Imp inh 78 (no result: Runt-SMMHC FRET)
N#CC1=C(N)Oc2cc(O)ccc2C1c1cccnc1 (stereo not given)	RanGTP-Imp inh 38.0 (no result: Rce1 inh)
COc1ccc2nc(SCCN(C)C)[nH]c2c1	none (no result: Runt-SMMHC FRET, Runt-CBFb FRET)
CC(C)Cn1nc(NC(=O)C2CCCO2)c2cc3ccccc3nc21 (stereo not given)	RanGTP-Imp inh 27
C=CC(=O)N=c1sc2ccccc2n1-c1ccccc1	none (no result: Rce1 inh)
CC(=O)Nc1ccc(C(=O)Nc2ccc(S(=O)(=O)NCC3CCCO3)cc2)cc1 (stereo not given)	none
COc1cccc(CN(C)C(=O)c2cc(COc3ccc(-n4cncn4)cc3)on2)c1	none (no result: Runt-SMMHC FRET, Runt-CBFb FRET)
COC(=O)c1cc2c(=O)n3cccc(C)c3nc2n(Cc2cccnc2)c1=N	Runt-SMMHC FRET 57.4, Runt-CBFb FRET 55.6 (no result: RanGTP-Imp inh, Platelet DG rel, Rce1 inh)
CCN(CC(=O)Nc1ccccc1C(F)(F)F)C(=O)CCc1c(C)[nH]c(=O)c(C#N)c1C	Platelet DG rel 65 (no result: Runt-SMMHC FRET, Runt-CBFb FRET)
COCCNC(=O)Cn1cc(/C=C(\C#N)C(=O)NC2CCCC2)c2ccccc21	RanGTP-Imp inh 51.9 (no result: Runt-SMMHC FRET, Runt-CBFb FRET)
CN1CCc2c(sc(NC(=O)C3COc4ccccc4O3)c2C(N)=O)C1 (stereo not given)	RanGTP-Imp inh 182 (no result: Runt-SMMHC FRET, Runt-CBFb FRET)
Cc1ccc(S(=O)(=O)c2cc3c(=O)n4cccc(C)c4nc3n(CC3CCCO3)c2=N)cc1 (stereo not given)	Runt-CBFb FRET 112 (no result: RanGTP-Imp inh, Platelet DG rel, Rce1 inh)
O=C(Nc1ccccc1C(=O)N/N=C/c1ccccc1)c1ccco1	none (no result: Runt-SMMHC FRET, Runt-CBFb FRET)
COCc1cc(C)nc(OCC(=O)N/N=C\c2cc(C)n(-c3cccc(C(F)(F)F)c3)c2C)c1C#N	none
CN1C(=O)N(C)c2ccc(C=O)c3cccc1c23	Runt-SMMHC FRET 92, Runt-CBFb FRET 59
COc1ccc(S(=O)(=O)N(C)c2ccc(C(=O)Nc3cccnc3)cc2)cc1OC	none (no result: Runt-SMMHC FRET, Runt-CBFb FRET)
CCCC(=O)Nc1ccc(Nc2ccccc2)cc1	none
Cc1ccc2cc3c(NC(=O)c4ccco4)nn(CC(C)C)c3nc2c1	RanGTP-Imp inh 39
Cc1ccc(S(=O)(=O)N2CCCCC2)cc1NC(=O)C1CC(=O)N(c2ccc3c(c2)OCCO3)C1 (stereo not given)	none (no result: Runt-SMMHC FRET, Runt-CBFb FRET)
CCCNc1cc(=S)nc(N)[nH]1	RanGTP-Imp inh 36
COc1ccc(CN(CC(=O)NCCc2ccccc2)C(=O)CCC(=O)Nc2cc(C)ccn2)cc1	none (no result: Runt-SMMHC FRET, Runt-CBFb FRET)
CC(=O)NCCN=Cc1sc2ccccc2c1O	RanGTP-Imp inh 31, Runt-SMMHC FRET 60
CCc1ccc(C(=O)NNC(=O)OC)cc1	Runt-CBFb FRET 69
N=c1sc2ccccc2n1-c1ccccc1	RanGTP-Imp inh 35.2
NC(=O)c1c(NC(=O)c2ccccc2)sc2c1CCN(Cc1ccccc1)C2	none (no result: Runt-SMMHC FRET, Runt-CBFb FRET)
COCCCNC(=O)c1cc2c(-c3cccc(OC)c3)nn(C)c2s1	RanGTP-Imp inh inconclusive, Rce1 inh active (no result: Runt-SMMHC FRET, Runt-CBFb FRET)
COCCCn1c(=N)c(C(=O)NC2CCCCC2)cc2c(=O)n3ccccc3nc21	RanGTP-Imp inh 192.1, Runt-SMMHC FRET 82.8
Cc1ccc2nc(Cl)c(C3CC(c4cccs4)=NN3C(=O)CCCC(=O)O)cc2c1 (stereo not given)	Rce1 inh active
CCc1ccc2c(CN(C)Cc3ccccc3OC)cc(=O)oc2c1	none (no result: Runt-SMMHC FRET, Runt-CBFb FRET)
CC(=O)Nc1cccc(/C(C)=N\NC(=O)c2ccc(Cn3nc([N+](=O)[O-])c(Cl)c3C)o2)c1	none
COc1ccc2[nH]c(C(=O)NCCCn3ccnc3)cc2c1	Rce1 inh active (no result: Runt-SMMHC FRET, Runt-CBFb FRET)
C=CCn1c(SCC(=O)N(C)C)nc2cc(C(=O)O)ccc2c1=O	none
COCCn1c(=N)c(C(=O)NCc2ccco2)cc2c(=O)n3ccccc3nc21	none (no result: RanGTP-Imp inh, Platelet DG rel, Rce1 inh)
Cn1c(-c2cc3ccc(OC(=O)C(C)(C)C)cc3oc2=O)nc2ccccc21	RanGTP-Imp inh 149.5
O=C(CCC1CCN(C(=O)Cc2c(F)cccc2F)CC1)NC1CC1	none (no result: Runt-SMMHC FRET, Runt-CBFb FRET)
CC(=O)Oc1ccc(-c2cc3ccccc3oc2=O)cc1	none (no result: Runt-SMMHC FRET, Runt-CBFb FRET)
CCCCn1c(NC(=O)c2ccco2)c(S(=O)(=O)c2ccc(C)cc2)c2nc3ccccc3nc21	RanGTP-Imp inh 49
Cn1c(=O)c2nc3ccccc3nc2n(C)c1=O	Runt-SMMHC FRET 63
